High-throughput results: PubChem BioAssay, several laboratories
IEC-6 tox: cytotoxicity in IEC-6 intestinal epithelial cells, primary screen, cytotoxicity control for KLF5 inhibitor project, cell-based, luminescence; IEC-6 cytotoxicity, luminescence viability; inhibition, % at 5 µM; 0.78% of 290,000 active; AID 1825, 2009; in the data active means inhibition above about 22%;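 further: 0% = plate median of test compound wells and 100% = cytotoxic reference compound wells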
b-catenin transl: modulators of beta-catenin nuclear translocation, primary screen, imaging, HeLa cells, immunofluorescence, high-content | nuclear translocation activity, % at 5 µM | 0.3% of 190,000 active | AID 1665, 2009;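 active means nuclear translocation activity above 50% at 5 µM, with a well cell count of 50 or more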;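 further: per-cell ratio of nuclear to cytoplasmic median beta-catenin stain intensity; plate controls were DMSO negative control for no effect and GSK-3 inhibitor IX positive control for full effect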
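Test system: HeLa cells, endogenous beta-catenin; Compound: single 5 µM dose plus 0.02–20 µM confirmation series; Times: compound exposure 24 h at 37°C; Signal: fluorescence imaging of beta-catenin antibody stain plus DAPI; Read-out: % activation, nuclear-to-cytoplasmic median beta-catenin signal ratio per cell.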
BaF3 tox: parental Ba/F3 cell viability inhibition, counter-screen for JAK2V617F inhibitor project, murine pro-B, CellTiter-Glo luminescence; 1.1% of 220,000 active; AID 1486, 2009; CellTiter-Glo ATP luminescence; inhibition, % at 5.6 µM;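 active means inhibition above a per-campaign cutoff, the mean inhibition of all tested compounds plus 3 SD, cut at about 27% in these data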;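 further: 0% = DMSO wells and 100% = JAK Inhibitor I control wells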
Ba/F3 V617F tox: reduced viability of JAK2V617F-dependent Ba/F3 cells, primary screen, JAK2V617F inhibitor project, cell-based, Ba/F3 EpoR-JAK2V617F, luminescence | AID 1446, 2008 | ATP luminescence | 1.1% of 220,000 active | inhibition, % at 5.6 µM;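 active means inhibition above the campaign mean plus 3 SD over all tested compounds, cut at about 24% in these data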;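 further: cytokine-independent growth of Ba/F3 cells driven by EpoR plus mutant JAK2; 0% = DMSO-treated cells and 100% = JAK inhibitor I control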
APP transl inh: inhibitors of APP translation via 5'UTR reporter, primary screen, APP 5'UTR luciferase, SH-SY5Y cells; SH-SY5Y APP 5'UTR-luciferase reporter, luminescence; inhibition, % at 2 µM; 0.82% of 190,000 active;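 active means inhibition above a set limit, derived from the sample mean plus 3 SD, cut at about 45% in these data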
MT stabilize HCS: microtubule stabilizers in HeLa cells, primary screen, imaging, high-content imaging; HeLa tubulin immunostaining HCS, 24 h; share of cells brighter than vehicle mean+2SD; % tubulin-high responders, % at 10 µM; 0.83% of 200,000 active; AID 2205, 2009;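 active means plate Z-score above 3 for both tubulin-high and condensed-nucleus cell shares, with cell loss under 80%, at 10 µM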;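 further: anti alpha tubulin signal scored within the nucleus-defined area of each cell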
The depositor's hits bear a star; ? = inconclusive; nt = no result given. This is a sample that favours compounds with a hit; in the whole collection about 2.2% have one here.

SMILES | IEC-6 tox | b-catenin transl | BaF3 tox | Ba/F3 V617F tox | APP transl inh | MT stabilize HCS
CN1/C(=C/C(=O)C2CC2)C(C)(C)c2ccccc21 | -2.6 | 3.0 | 40.8* | -0.8 | -15.5 | 2.9
O=C(C[n+]1cc(-c2ccc(Cl)cc2)n2c1CCCCC2)c1ccccc1 | -6.2 | -0.3 | 43.1* | 27.8* | nt | nt
C=CCN1C(=O)c2ccc(C(=O)N(C)CC(=O)Nc3cccc(F)c3)cc2C1=O | 1.2 | nt | nt | nt | nt | nt
CCCS(=O)(=O)N1CCCC(C(=O)Oc2ccc(C)c(C)c2)C1 (centres undefined) | -1.5 | nt | nt | nt | nt | nt
CCOC(=O)c1cccc(N2C(N)=NC(N)=NC2(C)C)c1 | -0.8 | -0.1 | 96.1* | 73.2* | 5.5 | 5.6
CCc1nc(CN2CCCC(C(=O)c3ccc4c5c(cccc35)CC4)C2)c(C)[nH]1 (centres undefined) | 9.7 | 1.4 | 82.0* | 2.7 | -3.9 | 1.5
Cc1ccc2c(c1)CCCN2C(=O)c1ccc2c(c1)OCO2 | 2.1 | -0.2 | 29.6* | 28.8* | -10.9 | 2.8
CC1(C)CC(=O)c2sc(NC(=O)CN3CCCCC3)nc2C1 | -0.1 | -5.4 | 2.3 | -0.2 | 54.1* | 2.0
Cc1ccc(N2C(=O)N3[C@H](c4ccc(F)cc4)[C@@H]4C(=O)N(C5CCCCC5)C(=O)[C@@H]4[C@]3(C)C2=O)cc1 | -6.0 | nt | nt | nt | nt | nt
CNC(=S)N1N=C(c2ccc(C)cc2)CC1c1cc(OC)ccc1OC (centres undefined) | 13.1 | 1.4 | 1.9 | -1.6 | -18.7 | 12.2*
Cc1nc(NC(=O)/C=C/c2ccco2)sc1C | 6.3 | -2.6 | 8.1 | 2.0 | -96.3 | 15.5*
CCOC(=O)C1(Cc2ccccc2C(F)(F)F)CCN(CC(O)CO)CC1 (centres undefined) | -5.7 | 3.6 | 6.8 | -0.4 | -7.2 | 2.5
O=C(NC1CCCCC1)N1CCN(c2ccccc2Cl)CC1 | 1.9 | nt | nt | nt | nt | nt
O=C(O)CN1C(=O)/C(=C/c2ccccc2Br)Oc2ccccc21 | 12.6 | nt | nt | nt | nt | nt
O=C1/C(=C/c2cccnc2)CC/C1=C\c1cccnc1 | -0.5 | 0.2 | 1.1 | -1.5 | -13.8 | 2.8
COCCN(CC(=O)NCC1CCCO1)C(=O)CCC(=O)Nc1cc(C)ccn1 (centres undefined) | -3.1 | 1.0 | 3.1 | 0.2 | 12.7 | 3.3
O=C(Nc1cccc(S(=O)(=O)Nc2ccc(Cl)cc2)c1)c1ccc(Cl)nc1 | 13.0 | 1.6 | 51.5* | 41.5* | 1.6 | 5.9
CCNC(=S)NNC(=O)c1ccccc1OC(F)F | -5.4 | 1.7 | 1.1 | -6.8 | -2.6 | 2.2
COc1ccc(Nc2ncnc3ccccc23)c(OC)c1 | 4.1 | 7.0 | 5.1 | -0.6 | -3.9 | 3.0
CCOC(=O)c1cc(C#N)c(SCC(=O)OC)[nH]c1=O | -4.9 | 0.4 | -3.8 | 0.4 | nt | nt
COc1cccc(C2CC(c3ccc(Br)cc3)=NN2C(=O)c2ccncc2)c1OC (centres undefined) | -0.9 | -6.5 | 8.5 | 4.1 | -3.5 | 11.6
Cn1c(=O)oc2cc(S(=O)(=O)Nc3ccc(F)cc3)ccc21 | 5.8 | nt | nt | nt | nt | nt
CCOC(=O)c1cc(CC)sc1NC(=O)c1cc([N+](=O)[O-])ccc1N1CCOCC1 | -5.5 | 59.3* | -1.4 | -2.9 | -14.2 | 13.6
CCC(=O)N1CCN(c2ccc(NC(=O)c3ccco3)cc2Cl)CC1 | 1.8 | nt | nt | nt | nt | nt
O=c1c2ccccc2nc(N/N=C/c2c(O)ccc3ccccc23)n1O | 2.2 | 0.5 | 74.4* | 92.5* | 57.1* | 2.6
SMILES | IEC-6 tox | b-catenin transl | BaF3 tox | Ba/F3 V617F tox | APP transl inh | MT stabilize HCS
CCc1c(C)nc2ncnn2c1NCCc1ccc(Cl)cc1 | 6.9 | 3.2 | 38.6* | 18.1 | 4.9 | 4.1
CCOc1c(CNCCCSc2nc(C)cc(C)n2)cccc1OC | 4.4 | nt | nt | nt | nt | nt
CCn1nc(C)c(CNC(=O)C2CCC(=O)N(Cc3ccc(Cl)cc3)C2)c1C (centres undefined) | 0.3 | nt | nt | nt | nt | nt
Cc1ccc(N(CC(=O)NC2CCCCC2)C(=O)CNC(=O)c2ccco2)cc1C | -2.9 | nt | nt | nt | nt | nt
CCCCOc1ccc(CSCCN=C(N)N)cc1 | 1.8 | 2.7 | 76.2* | 38.5* | -40.8 | 9.3
CCc1ccc(C(C)NC(=O)c2ccc3c(c2)OCO3)cc1 (centres undefined) | -4.7 | nt | nt | nt | nt | nt
Cc1ccc(Oc2ccc(-c3nc(N)nc(N)n3)cc2)cc1C | 5.6 | nt | 3.9 | -5.1 | 92.4* | 2.5
CC(=O)n1cc(N(C(=O)CCl)c2ccc(C)cc2)c2ccccc21 | 23.4* | 0.0 | 28.3* | 98.8* | nt | nt
Fc1ccccc1CSc1nnc(-c2cnccn2)n1Cc1ccco1 | 1.3 | -1.7 | 3.1 | -2.7 | -15.7 | 2.8
CCN1CCN(c2cc(C)c3cc(NC(=O)c4ccc(Br)o4)ccc3n2)CC1 | 2.7 | 2.4 | 6.8 | 3.3 | -1.6 | 25.1*
C/C(=N/NC(=O)NC12CC3CC(CC(C3)C1)C2)c1ccccc1 | -7.3 | nt | nt | nt | nt | nt
O=C1CCC2S/C(=C/Nc3ccc(C(F)(F)F)cc3)C(=O)N12 (centres undefined) | 6.6 | -3.5 | 7.2 | -1.7 | 71.9* | 2.1
Nc1c(C(=O)NC2CC2)c2nc3ccccc3nc2n1-c1ccc2c(c1)OCO2 | -0.6 | -5.1 | 3.4 | -0.9 | -4.2 | 1.5
Cc1ccc(S(=O)(=O)NC(CC(=O)n2nc(C)cc2C)c2ccccc2)cc1 (centres undefined) | 3.8 | nt | 3.5 | -2.6 | 2.6 | 1.7
COc1ccc(NC(=S)/N=C(\N)Nc2nc(C)c3ccc(C)cc3n2)cc1 | 12.8 | 1.0 | 43.4* | 2.6 | -0.2 | 4.7
Cc1cc(N/C(=N\S(=O)(=O)c2ccc(F)cc2F)c2ccccc2)no1 | -6.3 | -3.0 | 2.4 | -0.4 | 67.5* | 1.3
Cc1ccc(-c2c[n+](Cc3cccc(Cl)c3)c3n2CCC3)cc1 | 4.0 | 0.5 | 75.3* | 82.4* | nt | nt
COc1cccc(-c2nnc3n2N=C(c2cc(OC)ccc2OC)CS3)c1 | -3.9 | -1.7 | 0.1 | -1.1 | -8.8 | 3.7
COc1cccc2c1C(CO)N1C(C#N)C3CC(C(=O)O)C(C1C2)N3C (centres undefined) | 100.4* | 24.7 | 95.1* | 93.8* | nt | nt
COc1ccc(O)c(C(=O)c2cnc3nc4ccccc4n3c2)c1 | 3.0 | 75.5* | 6.8 | -0.5 | -2.6 | 28.2*
NCCCCC(NC(=O)C1CCCN1C(=O)C1CSSCC(N)C(=O)NC(Cc2ccc(O)cc2)C(=O)NC(Cc2ccccc2)C(=O)NC(CCC(N)=O)C(=O)NC(CC(N)=O)C(=O)N1)C(=O)NCC(N)=O (centres undefined) | -0.8 | -3.4 | 4.7 | 2.1 | -11.2 | 2.7
C#CC(=O)N(c1cccc(OC)c1)C(C(=O)NC1CCCC1)c1cccs1 (centres undefined) | 99.7* | ? | 79.7* | 101.3* | 19.1 | 3.1
O=C(Nc1nnc(-c2ccc(F)cc2)o1)c1cccc([N+](=O)[O-])c1 | 98.4* | -1.7 | 10.2 | 0.7 | -20.2 | 1.5
CN(C)CCNC(=O)C12CC3(C)CC(C)(CC(C)(C3)C1)C2 | 2.3 | nt | 58.9* | 0.5 | -4.2 | 0.8
CN(C)CCCNC(=O)CCc1ncc(C(F)(F)F)cc1Cl | 2.0 | 1.6 | -3.8 | -3.8 | -21.7 | 2.3
O=C(CSc1ccc2nnc(-c3ccccn3)n2n1)N1CCOCC1 | -4.1 | nt | 4.2 | -4.4 | 58.8* | 2.2
COc1ccc(-n2c(C)cc(C(=O)Cn3nnc4ccccc4c3=O)c2C)cc1 | -1.2 | 0.6 | -0.8 | -2.6 | -18.4 | 0.7
